Experimental data taken from ChEMBL document CHEMBL4017549, “Structural Basis of Inhibition of ERα-Coactivator Interaction by High-Affinity N-Terminus Isoaspartic Acid Tethered Helical Peptides” (J Med Chem, 2017).
Active and inactive are the calls of the source. No cut-off for these calls is given here. Bridge positions count the residues as written; N and C are the ends. Square brackets hold non-standard residues; d marks the D form. Side chains are listed from the residue outwards. Peptide text beside a SMILES is read from it. * marks the point of attachment. ξ: configuration not given here. FITC = O=C1OC2(c3ccc(O)cc3Oc3cc(O)ccc32)c2ccc(NC(=S)*)cc21; ξtBuAla = CC(C)(C)CC(N)C(=O)O; ξD = NC(CC(=O)O)C(=O)O; ξDap = NCC(N)C(=O)O; βAla = NCCC(=O)O

Legend:
[1] = target: T1, Estrogen receptor (Homo sapiens) (UniProt P03372); test: Binding affinity to recombinant human GFP-fused ERalpha LBD (301 to 553 residues) expressed in Escherichia coli BL21(DE3) after 40 mins in presence of 17beta-estradiol by fluorescence polarization assay; settings: in the assay text read “ERalpha LBD” for “GFP-fused ERalpha LBD”
T1 sequence (whole entry): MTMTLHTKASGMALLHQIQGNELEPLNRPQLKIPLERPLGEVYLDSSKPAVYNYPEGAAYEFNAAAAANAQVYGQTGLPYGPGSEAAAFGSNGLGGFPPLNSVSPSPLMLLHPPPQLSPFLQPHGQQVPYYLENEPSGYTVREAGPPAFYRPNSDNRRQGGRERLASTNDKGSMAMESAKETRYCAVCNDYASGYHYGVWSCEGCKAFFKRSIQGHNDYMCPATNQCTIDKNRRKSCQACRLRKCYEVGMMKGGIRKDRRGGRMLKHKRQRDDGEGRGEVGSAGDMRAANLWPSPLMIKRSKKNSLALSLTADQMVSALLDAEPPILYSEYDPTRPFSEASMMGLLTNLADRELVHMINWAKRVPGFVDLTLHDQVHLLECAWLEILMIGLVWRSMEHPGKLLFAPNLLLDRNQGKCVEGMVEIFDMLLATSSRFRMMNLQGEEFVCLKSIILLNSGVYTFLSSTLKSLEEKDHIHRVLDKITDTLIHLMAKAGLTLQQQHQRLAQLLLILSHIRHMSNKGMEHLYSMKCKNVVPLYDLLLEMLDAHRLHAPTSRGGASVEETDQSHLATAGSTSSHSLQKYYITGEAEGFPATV

[2] = Drug uptake in human U2OS cells assessed per million cells at 5 uM after 3 hrs by FACS analysis; assay type: ADME, cell-based
Procedure, shortened: (§1)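 Adherent cells seeded overnight, then exposed to 5 μM FITC-labelled peptide or DMSO in FBS-free medium, 3 h, 37 °C. After PBS washes (three), about 10000 cells per sample analysed by flow cytometry; mean cellular fluorescence intensity calculated. More than two independent experiments, SEM.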

[3] = Drug uptake in human MCF7 cells assessed per million cells at 5 uM after 3 hrs by FACS analysis; assay type: ADME, cell-based; settings: mcf7, 3 h; procedure, shortened: as §1
MCF7 = test: Cytotoxicity against human MCF7 cells assessed as cell viability at 20 uM after 24 hrs by MTT assay; assay type: functional; settings: MCF7, 24 h, read-out: Activity
[4] = target: T1, Estrogen receptor (Homo sapiens); test: Inhibition of recombinant human GFP-fused ERalpha LBD (301 to 553 residues) expressed in human […] cells assessed as downregulation of 17beta-estradiol-induced transcription at 5 uM preincubated for 4 hrs followed by E2 addition measured after 20 hrs by dual luciferase reporter gene assay; assay type: cell-based
Procedure, shortened: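 U2OS cells in phenol red-free DMEM with 10% charcoal-stripped FBS, transfected 4 h with pEGFP-C1-ERα, 3XERE firefly luciferase reporter and pRL-TK Renilla plasmids. Peptides for 4 h, then 10 nM E2 or DMSO for 20 h. Lysates read by dual-luciferase; firefly normalized to Renilla, then to DMSO-treated control. SEM from more than two independent experiments.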

[5] = target: T1, Estrogen receptor (Homo sapiens); test: Inhibition of ERalpha in human MCF7 cells assessed as downregulation of 17beta-estradiol-mediated pS2 mRNA expression at 5 uM preincubated for 4 hrs followed by 17beta-estradiol addition measured after 16 hrs by quantitative RT-PCR analysis; assay type: cell-based
Procedure, shortened: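 MCF-7 cells hormone-depleted 72 h in phenol red-free DMEM with 5% charcoal-treated serum, given peptides or DMSO for 4 h, then 100 nM 17β-estradiol or DMSO for 16 h. pS2 mRNA measured by quantitative RT-PCR, normalized to β-actin. Three independent experiments, mean ± SEM.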

[6] = target: T1, Estrogen receptor (Homo sapiens); test: Binding affinity to recombinant human GFP-fused ERalpha LBD (301 to 553 residues) expressed in Escherichia coli BL21(DE3) in presence of 17beta-estradiol by ITC
Procedure, shortened: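 ITC at 25 °C. 2 μL injections of 50 μM peptide into 5 μM ERα LBD in 50 mM Tris pH 8.0, 150 mM NaCl, 1 mM TCEP, 0.1 mM 17β-estradiol. Binding isotherm fitted for affinity.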

[7] = target: T1, Estrogen receptor (Homo sapiens); test: Binding affinity to recombinant human GFP-fused ERalpha LBD (301 to 553 residues) expressed in Escherichia coli BL21(DE3) in presence of ERalpha inhibitor 4-hydroxytamoxifen by ITC
Procedure, shortened: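 ITC at 25 °C. 50 μM peptide injected in 2 μL steps into 5 μM ERα LBD in 50 mM Tris pH 8.0, 150 mM NaCl, 1 mM TCEP containing 0.1 mM 4-hydroxytamoxifen instead of estradiol. Isotherm fitted.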

SMILES	Activity [1]	viability at 20 µM (MCF7)	further results
CC[C@H](C)[C@@H]1NC(=O)C[C@H](NC(=O)[C@H](CCCNC(=N)N)NC(=O)CCNC(=S)Nc2ccc3c(c2)C(=O)OC32c3ccc(O)cc3Oc3cc(O)ccc32)C(=O)NCC(C(=O)N[C@@H](CCCNC(=N)N)C(=O)N[C@@H](CC(C)C)C(=O)NC(CC(C)(C)C)C(=O)N[C@@H](CCC(N)=O)C(N)=O)NC(=O)[C@H](CC(C)C)NC1=O (some centres not stated)	Active		
CC[C@H](C)[C@@H]1NC(=O)C(NC(=O)[C@H](CCCNC(=N)N)NC(=O)CCNC(=S)Nc2ccc3c(c2)C(=O)OC32c3ccc(O)cc3Oc3cc(O)ccc32)CNC(=O)C(CC(=O)N[C@@H](CCC(N)=O)C(=O)NC(CC(C)(C)C)C(=O)N[C@@H](CCCNC(=N)N)C(=O)NC(CC(C)(C)C)C(N)=O)NC(=O)C(CC(C)(C)C)NC1=O (stereo partly drawn) ({FITC-βAla}-R[ξDap]I[ξtBuAla][ξD]([Gln-ξtBuAla-Arg-ξtBuAla-NH2]); lactam 2-C)	inactive		Drug uptake [2]: Active; Drug uptake [3]: Active
CC[C@H](C)[C@@H]1NC(=O)C[C@H](NC(=O)[C@H](CCCNC(=N)N)NC(=O)CCNC(=O)[C@H](Cc2c[nH]c3ccccc23)NC(C)=O)C(=O)NCC(C(=O)N[C@@H](CCCNC(=N)N)C(=O)NC(CC(C)(C)C)C(=O)N[C@@H](CC(C)C)C(=O)N[C@@H](CCC(N)=O)C(N)=O)NC(=O)[C@H](CC(C)C)NC1=O (some centres not stated)		53.9%	
CC[C@H](C)[C@@H]1NC(=O)C(NC(=O)[C@H](CCCNC(=N)N)NC(=O)CCNC(=O)[C@H](Cc2c[nH]c3ccccc23)NC(C)=O)CNC(=O)C(CC(=O)N[C@@H](CCC(N)=O)C(=O)NC(CC(C)(C)C)C(=O)N[C@@H](CCCNC(=N)N)C(=O)NC(CC(C)(C)C)C(N)=O)NC(=O)C(CC(C)(C)C)NC1=O (stereo partly drawn) (Ac-W[βAla]R[ξDap]I[ξtBuAla][ξD]([Gln-ξtBuAla-Arg-ξtBuAla-NH2]); lactam 4-C)		79.2%	inhibition [4]: inactive; inhibition [5]: inactive
CC[C@H](C)[C@@H]1NC(=O)C[C@H](NC(=O)[C@H](CCCNC(=N)N)NC(=O)CCNC(=S)Nc2ccc3c(c2)C(=O)OC32c3ccc(O)cc3Oc3cc(O)ccc32)C(=O)NCC(C(=O)N[C@@H](CCCNC(=N)N)C(=O)N[C@@H](CC(C)C)C(=O)N[C@@H](CC(C)C)C(=O)N[C@@H](CCC(N)=O)C(N)=O)NC(=O)C(CC(C)(C)C)NC1=O (some centres not stated)	Active		
CC[C@H](C)[C@@H]1NC(=O)C[C@H](NC(=O)[C@H](CCCNC(=N)N)NC(=O)CCNC(=O)[C@H](Cc2c[nH]c3ccccc23)NC(C)=O)C(=O)NCC(C(=O)N[C@@H](CCCNC(=N)N)C(=O)N[C@@H](CC(C)C)C(=O)NC(CC(C)(C)C)C(=O)N[C@@H](CCC(N)=O)C(N)=O)NC(=O)[C@H](CC(C)C)NC1=O (some centres not stated)		43.1%	
CC[C@H](C)[C@@H]1NC(=O)C[C@H](NC(=O)[C@H](CCCNC(=N)N)NC(=O)CCNC(=O)[C@H](Cc2c[nH]c3ccccc23)NC(C)=O)C(=O)NCC(C(=O)N[C@@H](CCCNC(=N)N)C(=O)N[C@@H](CC(C)C)C(=O)N[C@@H](CC(C)C)C(=O)N[C@@H](CCC(N)=O)C(N)=O)NC(=O)[C@H](CC(C)C)NC1=O (some centres not stated)		64.5%	
CC[C@H](C)[C@@H]1NC(=O)C[C@H](NC(=O)[C@H](CCCNC(=N)N)NC(=O)CCNC(=O)[C@H](Cc2c[nH]c3ccccc23)NC(C)=O)C(=O)NCC(C(=O)N[C@@H](CCCNC(=N)N)C(=O)N[C@@H](CC(C)C)C(=O)N[C@@H](CC(C)C)C(=O)N[C@@H](CCC(N)=O)C(N)=O)NC(=O)C(CC(C)(C)C)NC1=O (some centres not stated)		53.9%	
CC[C@H](C)[C@@H]1NC(=O)C[C@H](NC(=O)[C@H](CCCNC(=N)N)NC(=O)CCNC(=S)Nc2ccc3c(c2)C(=O)OC32c3ccc(O)cc3Oc3cc(O)ccc32)C(=O)NCC(C(=O)N[C@@H](CCCNC(=N)N)C(=O)NC(CC(C)(C)C)C(=O)N[C@@H](CC(C)C)C(=O)N[C@@H](CCC(N)=O)C(N)=O)NC(=O)[C@H](CC(C)C)NC1=O (some centres not stated)	Active		Activity [6]: Active; Drug uptake [2]: Active; Drug uptake [3]: Active; Activity [7]: inactive
